Holding throughout (type): functional
For assay [1], the species on record is Homo sapiens. As to the kind of experiment: In vitro inhibitory activity of compound 5 (ug/ml) on platelet aggregation induced by AA. The procedure, abridged: (§1)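 Platelets were preincubated with test sample or 0.5% DMSO vehicle at 37 °C for 1 min. Aggregation was then triggered by one inducer: thrombin 0.1 U/mL, arachidonic acid 100, collagen 10, or PAF 2 ng/mL. Read-out was percent aggregation, reported as mean±SE with n=3–6.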

The species named for assay [2] is Homo sapiens. As to the kind of experiment: In vitro inhibitory activity of compound 1 (ug/ml) on platelet aggregation induced by collagen. The procedure, abridged: as §1
Assay [3] is filed under the species Homo sapiens. As to the kind of experiment: In vitro inhibitory activity of control on platelet aggregation induced by PAF. The method in brief:
as §1

For assay [4], the species on record is Homo sapiens. The assay can be described thus: In vitro inhibitory activity of compound 100 (ug/ml) on platelet aggregation induced by PAF. The procedure, abridged: as §1
The species entered for assay [5] is Homo sapiens. As to the kind of experiment: In vitro inhibitory activity of compound 0.2 (ug/ml) on platelet aggregation induced by AA. The procedure, abridged:
as §1

The species named for assay [6] is Homo sapiens. The assay can be described thus: In vitro inhibitory activity of compound 2 (ug/ml) on platelet aggregation induced by AA. The method in brief: as §1
For assay [7], the species on record is Homo sapiens. As to the kind of experiment: In vitro inhibitory activity of compound 0.1 (ug/ml) on platelet aggregation induced by collagen. The procedure, abridged:
as §1

For assay [8], the species on record is Homo sapiens. The assay can be described thus: In vitro inhibitory activity of compound 5 (ug/ml) on platelet aggregation induced by collagen. The procedure, abridged:
as §1

The species entered for assay [9] is Homo sapiens. As to the kind of experiment: In vitro inhibitory activity of control on platelet aggregation induced by thrombin. The procedure, abridged: as §1
The species named for assay [10] is Homo sapiens. The assay can be described thus: In vitro inhibitory activity of compound 100 (ug/ml) on platelet aggregation induced by AA. The method in brief:
as §1

For assay [11], the species on record is Homo sapiens. The assay can be described thus: In vitro inhibitory activity of compound 10 (ug/ml) on platelet aggregation induced by collagen. The procedure, abridged: as §1
The species entered for assay [12] is Homo sapiens. The assay can be described thus: In vitro inhibitory activity of compound 100 (ug/ml) on platelet aggregation induced by collagen. The method in brief:
as §1

For assay [13], the species on record is Homo sapiens. As to the kind of experiment: In vitro inhibitory activity of compound 0.2 (ug/ml) on platelet aggregation induced by collagen. The method in brief:
as §1

The species entered for assay [14] is Homo sapiens. The assay can be described thus: In vitro inhibitory activity of compound 0.5 (ug/ml) on platelet aggregation induced by AA. The method in brief: as §1
The species named for assay [15] is Homo sapiens. The assay can be described thus: In vitro inhibitory activity of compound 100 (ug/ml) on platelet aggregation induced by thrombin. The procedure, abridged: as §1
The species entered for assay [16] is Homo sapiens. As to the kind of experiment: In vitro inhibitory activity of compound 2 (ug/ml) on platelet aggregation induced by collagen. The procedure, abridged:
as §1

For assay [17], the species on record is Homo sapiens. As to the kind of experiment: In vitro inhibitory activity of compound 1 (ug/ml) on platelet aggregation induced by AA. The procedure, abridged: as §1
The species entered for assay [18] is Homo sapiens. The assay can be described thus: In vitro inhibitory activity of compound 0.5 (ug/ml) on platelet aggregation induced by collagen. The procedure, abridged: as §1
Assay [19] is filed under the species Homo sapiens. As to the kind of experiment: In vitro inhibitory activity on platelet aggregation induced by arachidonic acid (AA). The method in brief: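 Platelets were preincubated 1 min at 37 °C with test sample or 0.5% DMSO. Aggregation was then triggered with arachidonic acid 100. Aspirin and indomethacin served as positive controls.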
For assay [20], the species on record is Homo sapiens. The assay can be described thus: In vitro inhibitory activity of control on platelet aggregation induced by AA. The method in brief: as §1
For assay [21], the species on record is Homo sapiens. As to the kind of experiment: In vitro inhibitory activity of control on platelet aggregation induced by collagen. The method in brief:
as §1

The species entered for assay [22] is Homo sapiens. As to the kind of experiment: In vitro inhibitory activity of compound on platelet aggregation induced by collagen. The method in brief: as §1
The species named for assay [23] is Homo sapiens. As to the kind of experiment: In vitro inhibitory activity of compound 20 (ug/ml) on platelet aggregation induced by PAF. The method in brief:
as §1

The species entered for assay [24] is Homo sapiens. As to the kind of experiment: In vitro inhibitory activity of compound 0.1 (ug/ml) on platelet aggregation induced by AA. The procedure, abridged: as §1
For assay [25], the species on record is Homo sapiens. The assay can be described thus: In vitro inhibitory activity of compound 50 (ug/ml) on platelet aggregation induced by PAF. The procedure, abridged: as §1
The species named for assay [26] is Homo sapiens. As to the kind of experiment: Potent antiplatelet activity was evaluated.

On to `CCOc1cc(-c2ccccc2)nc2ccccc12`, for which the Aggregation in the assay filed under Homo sapiens [1] was determined as 0%; in the assay filed under Homo sapiens [2] it was 36.3%; in the assay listed under Homo sapiens [3] it was 92%; in the assay listed under Homo sapiens [4], 63.8%; in the assay listed under Homo sapiens [5], 86.4%; in the assay filed under Homo sapiens [6], 1.7%. Besides, the Aggregation in the assay filed under Homo sapiens [7] was 85.9%; in the assay listed under Homo sapiens [8], 15.9%; in the assay listed under Homo sapiens [9], 92.5%; in the assay listed under Homo sapiens [10], 0%; in the assay filed under Homo sapiens [11] it was 5.9%; in the assay listed under Homo sapiens [12], 0%. The Aggregation in the assay listed under Homo sapiens [13] was 78.5%; in the assay filed under Homo sapiens [14], 23.1%; in the assay listed under Homo sapiens [15] it was 80%; in the assay listed under Homo sapiens [16] it was 28.4%; in the assay listed under Homo sapiens [17] it was 4.3%; in the assay filed under Homo sapiens [18], 43.5%. In addition, the Aggregation in the assay filed under Homo sapiens [20] was determined as 90.9%; in the assay filed under Homo sapiens [21], 89.2%. In addition, the half-inhibitory concentration (IC50) (in general, the point on the concentration scale where inhibition reaches its midpoint) in the assay filed under Homo sapiens [19] amounted to 2010 nM; in the assay filed under Homo sapiens [22], 3610 nM.
As to `COc1cc(-c2ccccc2)nc2ccccc12`, the Aggregation is listed as 87.2% in the assay listed under Homo sapiens [23]; 18.5% in the assay filed under Homo sapiens [2]; 92% in the assay listed under Homo sapiens [3]; 0% in the assay filed under Homo sapiens [4]; 86% in the assay listed under Homo sapiens [5]; 90.8% in the assay filed under Homo sapiens [24]. Further, the Aggregation amounted to 0% in the assay listed under Homo sapiens [6]; 0% in the assay listed under Homo sapiens [8]; 92.5% in the assay filed under Homo sapiens [9]; 65.8% in the assay filed under Homo sapiens [25]; 0% in the assay listed under Homo sapiens [10]; 0% in the assay filed under Homo sapiens [12]. Moreover, the Aggregation in the assay filed under Homo sapiens [14] is 53.4%; in the assay filed under Homo sapiens [15], 56.8%; in the assay filed under Homo sapiens [16] it was 9.4%; in the assay listed under Homo sapiens [17], 9.3%; in the assay listed under Homo sapiens [20], 90.9%; in the assay filed under Homo sapiens [21] it was 89.2%. For the same compound, the figures for the half-maximal inhibitory concentration (IC50) in the assay listed under Homo sapiens [19] and in the assay listed under Homo sapiens [22] were 2130 nM and 1700 nM, respectively.
`CCOC(=O)CCCOc1cc(-c2ccccc2)nc2cccc(CC)c12` gave an IC50 in the assay listed under Homo sapiens [19] of 1540 nM.
Same read-out and setting: the same measure for `CCOC(=O)CCCCOc1cc(-c2ccccc2)nc2cccc(CC)c12`: 530 nM.
`CCc1cccc2nc(-c3ccccc3)cc(O)c12` showed a half-inhibitory concentration (IC50) in the assay listed under Homo sapiens [26] of 150 nM.
Take `CCc1cccc2nc(-c3ccccc3)cc(OC)c12`: the midpoint of inhibition in the assay filed under Homo sapiens [19], the IC50, lay at 80 nM.
Still for that read-out and setting: the same measure for `O=C(O)COc1cc(-c2ccccc2)nc2ccccc12`: 35600 nM.
Still for that read-out and setting: the same measure for `CCOc1cc(-c2ccccc2)nc2cc(CC)ccc12`: 3970 nM.
Same read-out and setting: the same measure for `CCNC(=O)COc1cc(-c2ccccc2)nc2cccc(CC)c12`: 600 nM.
With `CCc1cccc2c1c(=O)cc(-c1ccccc1)n2C`, in the assay listed under Homo sapiens [19], the IC50 came to 30000 nM.
On the same count and under the same terms, the figure for `CCOC(=O)COc1cc(-c2ccccc2)nc2ccccc12` is 13900 nM; for `CCOC(=O)COc1cc(-c2ccccc2)nc2cccc(CC)c12` it is 780 nM; for `CCOc1cc(-c2ccccc2)nc2cccc(CC)c12` it is 140 nM.
For the compound `CCc1cccc2nc(-c3ccccc3)cc(OCC(=O)NC)c12`, the IC50 in the assay filed under Homo sapiens [19] came out at 1880 nM.
The same measure, in the same setting: the same measure for `CC(=O)Oc1ccccc1C(=O)O` [ASPIRIN]: 20000 nM.
Still for that read-out and setting: the same measure for `COc1ccc2c(c1)c(CC(=O)O)c(C)n2C(=O)c1ccc(Cl)cc1` [INDOMETHACIN]: 250 nM.

Values taken from ChEMBL document CHEMBL1134765, “Synthesis of 4-alkoxy-2-phenylquinoline derivatives as potent antiplatelet agents” (Bioorg Med Chem Lett, 2001).
